Measured values: ChEMBL document CHEMBL3217723, “Optimizing PK properties of cyclic peptides: the effect of side chain substitutions on permeability and clearance()” (Medchemcomm, 2012)
Values belong to the compound of their own block, whether it stands above or below them. *1 amine or outer side, *2 acyl side, *3 side chain or, on linkers, in order; H or OH if unused. Where a SMILES comes first, the peptide text is derived from it. [ ]: non-standard residue; d: D form. X1 = CN([C@@H](CCN1CCCCC1)C(=O)[*:2])[*:1]; NMeW = CN[C@@H](Cc1c[nH]c2ccccc12)C(=O)O; NMeY = CN[C@@H](Cc1ccc(O)cc1)C(=O)O; NMeLys(Me) = CNCCCC[C@H](NC)C(=O)O; NMeT = CN[C@H](C(=O)O)[C@@H](C)O; NMeL = CN[C@@H](CC(C)C)C(=O)O; dNMeL = CN[C@H](CC(C)C)C(=O)O; NMeK = CN[C@@H](CCCCN)C(=O)O; NMeS = CN[C@@H](CO)C(=O)O

Experiments:
[1] = Lipophilicity, log D of the compound at pH 7.4 by shake-flask method; format: physicochemical; details: buffer
[2] = Intrinsic clearance in rat liver microsomes by LC-MS/MS analysis; format: ADME; details: read-out: CLH
Summary of the method: (§1)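 Compound at 1 µM with liver microsomes (CYP 0.25 µM) in 0.1 M potassium phosphate, pH 7.4, at 37 °C. Final solvent was 0.975% acetonitrile and 0.025% DMSO. Mix prewarmed 5 min, then started with 1.3 mM NADPH; no-NADPH controls were run. Sampled at 0–60 min into acetonitrile and followed by LC-MS/MS for substrate loss. T1/2 was scaled to CLint by the well-stirred model.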

[3] = Intrinsic clearance in human liver microsomes by LC-MS/MS analysis; format: ADME; details: read-out: CLH; summary of the method: as §1
[4] = Cmax in male Wistar-Han rat at 10 mg/kg, po; format: ADME, organism-based; parameters: dose 10 mg/kg, route oral; details: in vivo
[5] = Tmax in male Wistar-Han rat at 10 mg/kg, po; format: ADME, organism-based; parameters: dose 10 mg/kg, route oral; details: in vivo
[6] = Plasma clearance in male Wistar-Han rat at 1 mg/kg, iv; format: ADME, organism-based; parameters: dose 1 mg/kg, route intravenous
[7] = Volume of distribution at steady state in male Wistar-Han rat at 1 mg/kg, iv; format: ADME, organism-based; parameters: dose 1 mg/kg, route intravenous; details: in vivo, read-out: Vdss
[8] = AUC (0 to infinity) in male Wistar-Han rat at 1 mg/kg, iv; format: ADME, organism-based; parameters: time infinity, dose 1 mg/kg, route intravenous; details: plasma
[9] = AUC (0 to infinity) in male Wistar-Han rat at 10 mg/kg, po; format: ADME, organism-based; parameters: time infinity, dose 10 mg/kg, route oral; details: plasma
Summary of the method: (§2)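 Jugular vein-cannulated male Wistar-Hannover rats (230-250 g), n = 3, fasted overnight and fed after the 4 h sample; oral dosing in the i.v. formulations, except the SEDDS formulation used 90% water. Serial blood 0.083–24 h, K2EDTA plasma, LC-MS/MS against standard curve; non-compartmental AUC0-∞ by linear trapezoid rule.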

[10] = Terminal elimination half life in Wistar-Han rat at 1 mg/kg, iv; format: ADME, organism-based; parameters: dose 1 mg/kg, route intravenous; details: in vivo, read-out: beta t1/2 (converted)
[11] = Terminal elimination half life in Wistar-Han rat at 10 mg/kg, po; format: ADME, organism-based; parameters: dose 10 mg/kg, route oral; details: in vivo, read-out: beta t1/2 (converted)
Summary of the method: (§3)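 Male Wistar-Hannover rats (230–250 g, n = 3), jugular-cannulated, were fasted overnight and dosed by oral gavage. Vehicle depended on compound: SEDDS/water or propylene glycol/sodium phosphate pH 7.4. Blood was collected at 0.083–24 h into K2EDTA and the plasma analyzed by LC-MS/MS. Terminal half-life came from the non-compartmental ln-concentration slope.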

[12] = Oral bioavailability in male Wistar-Han rat at 10 mg/kg; format: ADME, organism-based; details: in vivo
Summary of the method: (§4)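 Male Wistar-Hannover rats (230-250 g, cannulated; n = 3) fasted overnight, fed after the 4 h sample, and dosed orally in the i.v. formulations or 10% SEDDS:90% water. Serial blood sampled 0.083–24 h into K2EDTA. Plasma measured by LC-MS/MS against a standard curve. Cmax and Tmax read from individual profiles; F = oral AUC0-∞ relative to i.v. AUC0-∞.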

[13] = Apparent permeability from apical to basolateral side in human Caco2 cells by LC-MS/MS analysis; format: ADME, cell-based; details: Caco-2
[14] = Cmax in male Wistar-Han rat at 5 mg/kg, po; format: ADME, organism-based; parameters: dose 5 mg/kg, route oral; details: in vivo
Summary of the method: (§5)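 Jugular vein-cannulated male Wistar-Hannover rats (230-250 g), n = 3, fasted overnight and fed after the 4 h sample. Single oral dose in compound-specific vehicles (10% SEDDS:90% water, or propylene glycol with 20 mM sodium phosphate pH 7.4). Serial blood at 0.083–24 h into K2EDTA. Plasma protein-precipitated with internal standard and analysed by LC-MS/MS. Cmax read directly from individual concentration–time curves.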

[15] = AUC (0 to infinity) in male Wistar-Han rat at 5 mg/kg, po; format: ADME, organism-based; parameters: time infinity, dose 5 mg/kg, route oral; details: plasma; summary of the method: as §2
[16] = Terminal elimination half life in Wistar-Han rat at 5 mg/kg, po; format: ADME, organism-based; parameters: dose 5 mg/kg, route oral; details: in vivo, read-out: beta t1/2 (converted); summary of the method: as §3
[17] = Oral bioavailability in male Wistar-Han rat at 5 mg/kg; format: ADME, organism-based; details: in vivo; summary of the method: as §4
[18] = Oral bioavailability in male Wistar-Han rat assessed as dose escapes hepatic metabolism; format: ADME, organism-based; details: in vivo
[19] = Oral bioavailability in male Wistar-Han rat assessed as fraction of absorbed dose; format: ADME, organism-based; details: in vivo, read-out: Fabs
[20] = Cmax in male Wistar-Han rat at 2.9 mg/kg, po; format: ADME, organism-based; parameters: dose 2.9 mg/kg, route oral; details: in vivo; summary of the method: as §5
[21] = Plasma clearance in male Wistar-Han rat at 0.4 mg/kg, iv; format: ADME, organism-based; parameters: dose 0.4 mg/kg, route intravenous
Summary of the method: (§6)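 Jugular vein-cannulated male Wistar-Hannover rats (230-250 g; n = 3) given a 30 s tail-vein bolus in SEDDS/dextrose or propylene glycol/20 mM sodium phosphate (pH 7.4) vehicles. Blood sampled 0.03–24 h via cannula into K2EDTA. Plasma proteins precipitated, LC-MS/MS. Non-compartmental: CLp = dose/AUC0-∞ (linear trapezoid); Vdss; T1/2 = 0.693/terminal log-linear slope.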

[22] = Volume of distribution at steady state in male Wistar-Han rat at 0.4 mg/kg, iv; format: ADME, organism-based; parameters: dose 0.4 mg/kg, route intravenous; details: in vivo, read-out: Vdss; summary of the method: as §6
[23] = AUC (0 to infinity) in male Wistar-Han rat at 0.4 mg/kg, iv; format: ADME, organism-based; parameters: time infinity, dose 0.4 mg/kg, route intravenous; details: plasma
Summary of the method: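 Jugular vein-cannulated male Wistar-Hannover rats (230-250 g), n = 3, fed ad libitum; 30 s tail-vein injection in 10% SEDDS:90% sterile dextrose, 1:1 propylene glycol:20 mM sodium phosphate (pH 7.4), or 10% propylene glycol:90% 20 mM sodium phosphate (pH 7.4). Blood via cannula to 24 h, K2EDTA plasma, LC-MS/MS against standard curve; non-compartmental AUC0-∞ by linear trapezoid rule.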

[24] = AUC (0 to infinity) in male Wistar-Han rat at 2.9 mg/kg, po; format: ADME, organism-based; parameters: time infinity, dose 2.9 mg/kg, route oral; details: plasma; summary of the method: as §2
[25] = Terminal elimination half life in Wistar-Han rat at 0.4 mg/kg, iv; format: ADME, organism-based; parameters: dose 0.4 mg/kg, route intravenous; details: in vivo, read-out: beta t1/2 (converted)
Summary of the method: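 Jugular vein-cannulated male Wistar-Hannover rats (230–250 g, n = 3) received a tail-vein bolus over 30 s. Vehicle depended on compound: SEDDS/dextrose or propylene glycol/20 mM sodium phosphate pH 7.4. Blood was drawn at 0.03–24 h into K2EDTA and the plasma analyzed by LC-MS/MS. Non-compartmental analysis gave T1/2 = 0.693/|terminal ln-slope|.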

[26] = Terminal elimination half life in Wistar-Han rat at 2.9 mg/kg, po; format: ADME, organism-based; parameters: dose 2.9 mg/kg, route oral; details: in vivo, read-out: beta t1/2 (converted); summary of the method: as §3
[27] = Oral bioavailability in male Wistar-Han rat at 2.9 mg/kg; format: ADME, organism-based; details: in vivo; summary of the method: as §4

SMILES: CC(C)C[C@@H]1NC(=O)[C@H](Cc2ccc(O)cc2)N(C)C(=O)[C@H]2CCCN2C(=O)[C@H](CC(C)C)NC(=O)[C@H](CCCCN)N(C)C(=O)[C@@H](CC(C)C)N(C)C1=O (cyclo(L[dNMeL][NMeK]L[dP][NMeY]))
logD [1]: 0.678 | CLint scaled [2]: < 9 mL/min/kg | CLint scaled [3]: < 8 mL/min/kg | Cmax [4]: 18.3 ng/mL | Tmax [5]: 1.56 h | clearance [6]: 10.4 mL/min/kg | Vd [7]: 0.93 L/kg | AUC(0-inf) [8]: 1640 ng·h/mL | AUC(0-inf) [9]: 18.1 ng·h/mL | half-life [10]: 1.01 h | half-life [11]: 1.56 h | bioavailability [12]: 0.09% | Papp A→B [13]: 0.09 ×10⁻⁶ cm/s

CLint scaled [3]: 120 mL/min/kg
SMILES: CC(C)C[C@@H]1NC(=O)[C@H](Cc2ccc(O)cc2)N(C)C(=O)[C@H]2CCCN2C(=O)[C@H](CC(C)C)NC(=O)[C@H](CC(C)C)N(C)C(=O)[C@@H](CC(C)C)N(C)C1=O (cyclo(L[dNMeL][NMeL]L[dP][NMeY]))

SMILES: CNCCCC[C@H]1C(=O)N[C@@H](CC(C)C)C(=O)N2CCC[C@@H]2C(=O)N(C)[C@@H](Cc2ccc(O)cc2)C(=O)N[C@@H](CC(C)C)C(=O)N(C)[C@H](CC(C)C)C(=O)N1C (cyclo(L[dNMeL][NMeLys(Me)]L[dP][NMeY]))
logD [1]: 0.723 | CLint scaled [3]: 9 mL/min/kg

SMILES: CC(C)C[C@@H]1NC(=O)[C@H](Cc2ccc(O)cc2)N(C)C(=O)[C@H]2CCCN2C(=O)[C@H](CC(C)C)NC(=O)[C@H](CO)N(C)C(=O)[C@@H](CC(C)C)N(C)C1=O (cyclo(L[dNMeL][NMeS]L[dP][NMeY]))
logD [1]: 2.61 | CLint scaled [2]: 96 mL/min/kg | CLint scaled [3]: 80 mL/min/kg | Cmax [14]: 9.86 ng/mL | clearance [6]: 60.4 mL/min/kg | Vd [7]: 4.3 L/kg | AUC(0-inf) [8]: 282 ng·h/mL | AUC(0-inf) [15]: 42.3 ng·h/mL | half-life [10]: 1.46 h | half-life [16]: 2.82 h | bioavailability [17]: 2.03% | Papp A→B [13]: 3.3 ×10⁻⁶ cm/s | Fh [18]: 14% | Fa [19]: 14.5%

SMILES: CC(C)C[C@@H]1NC(=O)[C@H](Cc2ccc(O)cc2)N(C)C(=O)[C@H]2CCCN2C(=O)[C@H](CC(C)C)NC(=O)[C@H]([C@@H](C)O)N(C)C(=O)[C@@H](CC(C)C)N(C)C1=O (cyclo(L[dNMeL][NMeT]L[dP][NMeY]))
logD [1]: 3.17 | CLint scaled [2]: 44 mL/min/kg | CLint scaled [3]: 89 mL/min/kg | Cmax [20]: 105 ng/mL | clearance [21]: 63.6 mL/min/kg | Vd [22]: 3.8 L/kg | AUC(0-inf) [23]: 109 ng·h/mL | AUC(0-inf) [24]: 201 ng·h/mL | half-life [25]: 1.03 h | half-life [26]: 0.92 h | bioavailability [27]: 23.8%

SMILES: CC(C)C[C@@H]1NC(=O)[C@H](Cc2ccc(O)cc2)N(C)C(=O)[C@H]2CCCN2C(=O)[C@H](CC(C)C)NC(=O)[C@H](Cc2c[nH]c3ccccc23)N(C)C(=O)[C@@H](CC(C)C)N(C)C1=O (cyclo(L[dNMeL][NMeW]L[dP][NMeY]))
logD [1]: 4.07 | CLint scaled [3]: 56 mL/min/kg

SMILES: CC(C)C[C@@H]1NC(=O)[C@H](Cc2ccc(O)cc2)N(C)C(=O)[C@H]2CCCN2C(=O)[C@H](CC(C)C)NC(=O)[C@H](Cc2ccc(O)cc2)N(C)C(=O)[C@@H](CC(C)C)N(C)C1=O (cyclo(L[dNMeL][NMeY]L[dP][NMeY]))
logD [1]: 3.82 | CLint scaled [3]: 29 mL/min/kg

logD [1]: 2.2 | CLint scaled [3]: < 8 mL/min/kg
SMILES: CC(C)C[C@@H]1NC(=O)[C@H](Cc2ccc(O)cc2)N(C)C(=O)[C@H]2CCCN2C(=O)[C@H](CC(C)C)NC(=O)[C@H](CCN2CCCCC2)N(C)C(=O)[C@@H](CC(C)C)N(C)C1=O (cyclo(L[dNMeL][X1]L[dP][NMeY]))
